According to article PMC10085944 (Clinical Pharmacokinetics, 2023):
Where two headings read alike, the source gives them in different places.

Columns and labels:
[1] = cited from earlier work
[2] = SBS patients; dose reduction by 50% recommended; cited from earlier work
[3] = Safety and tolerability assessment in the Phase 1 renal impairment trial; assay type: in vivo, human
Summary of the method: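 Subjects admitted the day before a single 10 mg SC abdominal dose, kept on site for the first 3 days, then seen as outpatients daily to Day 8, with follow-up on Day 11. Ongoing monitoring covered AE recording (MedDRA preferred terms), vital signs, 12-lead ECGs, clinical laboratory tests, physical examinations and injection-site reactions.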

[4] = SC; slow release of M1 and M2 from the SC depot; cited from earlier work

For teduglutide, the half-life ([1]; teduglutide) is listed as “approximately 2 h” and the “AUC0–∞ and Cmax in moderate or severe renal impairment/ESRD” value [2] is listed as “elevated”.

In the case of Glepaglutide, the “serious AEs, deaths, or AEs leading to trial withdrawal” value ([3]; 16 subjects, single SC dose glepaglutide 10 mg) is reported as “no serious AEs, deaths, or AEs leading to trial withdrawal”, the “total number of AEs (all non-serious and mild)” value ([3]; reported in 3 of 16 subjects, single SC dose 10 mg) is reported as 6 and the “overall safety and tolerability” value ([3]; single SC dose 10 mg, normal renal function and severe renal impairment or ESRD) is reported as “safe and well tolerated”. The effective half-life [4] was 88.3 h.

For “native GLP-2: 33-amino acid intestinal growth factor secreted in response to nutrient intake”, the half-life ([1]; native GLP-2, in vivo) is given as 5 to 7 min.
